Data reported in ChEMBL document CHEMBL1142195, “A novel nonnucleoside analogue that inhibits human immunodeficiency virus type 1 isolates resistant to current nonnucleoside reverse transcriptase inhibitors” (Antimicrob Agents Chemother, 2007).

Columns and labels:
Format in all cases: functional, organism-based
[1] = tested on: Human immunodeficiency virus 1; assay: Antiviral activity against HIV1 isolate with RT K103N-V108I mutation
Procedure, shortened: (§1)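 VSV-G-pseudotyped pNL4-3.Luc.R−E− molecular clones carrying the RT mutations, single-round infection of HeLa-JC53 cells (15,000/well) at MOI 0.03. Compounds serially diluted 1:4 in DMSO then in phenol red-free DMEM with 2% FBS, final DMSO 0.2%. Incubated 48 h at 37°C, 5% CO2. Luciferase read-out by chemiluminescence gives the EC50. Fold change is relative to wt virus, mean of two tests.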

[2] = tested on: Human immunodeficiency virus 1; assay: Antiviral activity against HIV1 isolate with RT G190A mutation; procedure, shortened: as §1
[3] = tested on: Human immunodeficiency virus 1; assay: Antiviral activity against HIV1 isolate with RT K103N-Y181C mutation; procedure, shortened: as §1
[4] = tested on: Human immunodeficiency virus 1; assay: Antiviral activity against HIV1 isolate with RT K101E mutant; procedure, shortened: as §1
[5] = tested on: Human immunodeficiency virus 1; assay: Antiviral activity against HIV1 isolate with RT K103N-V108I-P225H mutation; procedure, shortened: as §1
[6] = tested on: Human immunodeficiency virus 1; assay: Antiviral activity against HIV1 isolate with RT Y188L mutation; procedure, shortened: as §1
[7] = tested on: Human immunodeficiency virus 1; assay: Antiviral activity against HIV1 isolate with RT K103N-K101Q-P225H mutation; procedure, shortened: as §1
[8] = tested on: Human immunodeficiency virus 1; assay: Antiviral activity against HIV1 isolate with RT K103N-V108I-A98G mutation; procedure, shortened: as §1
[9] = tested on: Human immunodeficiency virus 1; assay: Antiviral activity against HIV1 isolate with RT K103N-P225H mutation; procedure, shortened: as §1
[10] = tested on: Human immunodeficiency virus 1; assay: Antiviral activity against HIV1 isolate with RT K103N mutation; procedure, shortened: as §1
[11] = tested on: Human immunodeficiency virus 1; assay: Antiviral activity against HIV1 isolate with RT K103N-F227L mutation; procedure, shortened: as §1
[12] = tested on: Human immunodeficiency virus 1; assay: Antiviral activity against HIV1 isolate with RT G190S mutation; procedure, shortened: as §1
[13] = tested on: Human immunodeficiency virus 1; assay: Antiviral activity against HIV1 isolate with RT K103N-L100I mutation; procedure, shortened: as §1
[14] = tested on: Human immunodeficiency virus 1; assay: Antiviral activity against HIV1 isolate with RT V106I mutation; procedure, shortened: as §1
[15] = tested on: Human immunodeficiency virus 1; assay: Antiviral activity against HIV1 isolate with RT K103N-K101Q mutation; procedure, shortened: as §1
[16] = tested on: Human immunodeficiency virus 1; assay: Antiviral activity against HIV1 isolate with RT K103N-Y188L mutation; procedure, shortened: as §1
[17] = tested on: Human immunodeficiency virus 1; assay: Antiviral activity against wild type HIV1
[18] = tested on: Human immunodeficiency virus 1; assay: Antiviral activity against HIV1 isolate V106I-Y188L mutant
[19] = tested on: Human immunodeficiency virus 1; assay: Antiviral activity against HIV1 isolate with RT A98G mutation; procedure, shortened: as §1
[20] = tested on: Human immunodeficiency virus 1; assay: Antiviral activity against HIV1 isolate with RT Y181C mutation; procedure, shortened: as §1

Question: How did the EC50 [1] turn out when `O=C1Nc2ccc(Cl)cc2[C@@](C#CC2CC2)(C(F)(F)F)O1` [EFAVIRENZ] was run?
Answer: The EC50 was 8.63 nM.

Question: And the EC50 [2]?
Answer: The EC50 was 0.48 nM.

Question: And the EC50 [3]?
Answer: Its EC50 is 4.24 nM.

Question: What about the EC50 [4] of the same compound?
Answer: The EC50 was 0.74 nM.

Question: What about the EC50 [5] of the same compound?
Answer: The EC50 was 77.1 nM.

Question: What about the EC50 [6] of the same compound?
Answer: The EC50 was 24.4 nM.

Question: What about the EC50 [7] of the same compound?
Answer: The EC50 was 78.4 nM.

Question: What about the EC50 [8] of the same compound?
Answer: Its EC50 is 67.9 nM.

Question: And the EC50 [9]?
Answer: Its EC50 is 34.9 nM.

Question: And the EC50 [10]?
Answer: The EC50 was 2.73 nM.

Question: What about the EC50 [11] of the same compound?
Answer: The EC50 was 2.26 nM.

Question: What about the EC50 [12] of the same compound?
Answer: The EC50 was 14.3 nM.

Question: What about the EC50 [13] of the same compound?
Answer: The EC50 was 258 nM.

Question: And the EC50 [14]?
Answer: Its EC50 is 0.27 nM.

Question: And the EC50 [15]?
Answer: The EC50 was 12.7 nM.

Question: What about the EC50 [16] of the same compound?
Answer: The EC50 was > 2500 nM.

Question: What about the EC50 [17] of the same compound?
Answer: Its EC50 is 0.17 nM.

Question: And the EC50 [18]?
Answer: The EC50 was 136 nM.

Question: And the EC50 [19]?
Answer: Its EC50 is 0.64 nM.

Question: What about the EC50 [20] of the same compound?
Answer: Its EC50 is 0.33 nM.
